Broadly, the IC50 is the concentration that inhibits the measured activity by half.

The source made the active and inactive calls. No cut-off for these calls is given here.

26 compounds from ChEMBL document CHEMBL1811899, “Synthesis and evaluation of novel 2-butyl-4-chloro-1-methylimidazole embedded chalcones and pyrazoles as angiotensin converting enzyme (ACE) inhibitors” (Bioorg Med Chem, 2011) can be followed below.

One assay addresses T1, Angiotensin-converting enzyme (Oryctolagus cuniculus) (UniProt P12822).
T1 sequence (whole entry): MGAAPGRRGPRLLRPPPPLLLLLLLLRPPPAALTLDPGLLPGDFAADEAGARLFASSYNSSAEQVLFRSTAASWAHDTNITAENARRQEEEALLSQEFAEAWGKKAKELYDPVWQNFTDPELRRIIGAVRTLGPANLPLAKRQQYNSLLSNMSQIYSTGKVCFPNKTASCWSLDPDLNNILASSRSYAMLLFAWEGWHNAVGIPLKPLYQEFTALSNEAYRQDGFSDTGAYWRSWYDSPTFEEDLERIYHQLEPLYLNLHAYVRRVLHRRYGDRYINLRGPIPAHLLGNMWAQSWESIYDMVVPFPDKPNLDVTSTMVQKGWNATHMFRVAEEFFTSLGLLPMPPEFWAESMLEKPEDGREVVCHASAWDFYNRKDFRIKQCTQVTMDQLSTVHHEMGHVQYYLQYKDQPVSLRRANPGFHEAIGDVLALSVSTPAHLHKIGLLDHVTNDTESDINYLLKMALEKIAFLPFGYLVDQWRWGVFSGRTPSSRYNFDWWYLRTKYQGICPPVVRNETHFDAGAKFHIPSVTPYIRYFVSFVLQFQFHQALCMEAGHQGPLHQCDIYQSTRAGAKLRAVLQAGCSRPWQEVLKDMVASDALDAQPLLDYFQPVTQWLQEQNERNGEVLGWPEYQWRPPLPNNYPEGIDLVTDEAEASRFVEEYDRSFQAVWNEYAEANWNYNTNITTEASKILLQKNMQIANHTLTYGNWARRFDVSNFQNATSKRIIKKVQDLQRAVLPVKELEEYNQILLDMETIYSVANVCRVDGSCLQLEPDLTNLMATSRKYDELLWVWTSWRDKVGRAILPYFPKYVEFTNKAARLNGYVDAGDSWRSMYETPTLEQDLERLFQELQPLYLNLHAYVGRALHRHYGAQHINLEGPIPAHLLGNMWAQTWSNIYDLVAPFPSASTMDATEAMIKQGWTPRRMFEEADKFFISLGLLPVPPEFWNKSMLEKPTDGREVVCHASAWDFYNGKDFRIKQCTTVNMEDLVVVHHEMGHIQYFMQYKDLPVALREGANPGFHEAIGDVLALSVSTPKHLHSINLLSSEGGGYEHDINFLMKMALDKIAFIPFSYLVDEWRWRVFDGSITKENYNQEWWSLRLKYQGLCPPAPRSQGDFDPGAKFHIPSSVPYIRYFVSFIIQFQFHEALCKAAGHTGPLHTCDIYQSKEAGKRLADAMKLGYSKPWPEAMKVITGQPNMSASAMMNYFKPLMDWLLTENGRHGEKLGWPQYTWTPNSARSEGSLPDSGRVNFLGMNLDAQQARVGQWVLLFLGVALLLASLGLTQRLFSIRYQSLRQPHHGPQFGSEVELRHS
The experiment in a line: (§1) Inhibition of rabbit lung ACE assessed as reduction in hippuryl-histidyl-leucine substrate by colorimetric assay. The method in brief: (§2)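 ACE came from a rabbit lung homogenate in 0.05 M sodium borate, pH 8.2, 0.3 M NaCl, 0.5% Triton X-100 at 4 °C, centrifuged. Enzyme was preincubated with compound for 10 min at 37 °C, then run for 30 min at 37 °C with 5 mM HHL stock in borate/NaCl buffer. Hippuric acid was derivatised with pyridine and benzenesulfonyl chloride and read at 410 nm. IC50 was taken from % inhibition versus concentration curves; means of three experiments.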
Regarding `CCCCc1nc(Cl)c(/C=C/C(=O)c2ccc(Cl)s2)n1C`, the inhibition result was “Dose-dependent effect”.
With `CCCCc1nc(Cl)c(/C=C/C(=O)c2ccc3sc4ccccc4c3c2)n1C`, the inhibition entry was “Dose-dependent effect”.
Still for that read-out and setting: to `CCCCc1nc(Cl)c(/C=C/C(=O)c2ccc[nH]2)n1C` belongs “Dose-dependent effect”.

A further assay concerns the target T2, Angiotensin-converting enzyme (Oryctolagus cuniculus, UniProt P12822).
T2 sequence (P12822 whole entry): T1 sequence (whole entry)
The assay is described as §1. The method in brief: as §2
For `CCCCc1nc(Cl)c(C2CC(c3ccc([N+](=O)[O-])cc3)=NN2C(C)=O)n1C` (stereo not given), the IC50 turned out to be 2220 µM.
Same read-out and setting: to `CCCCc1nc(Cl)c(/C=C/C(=O)c2ccc(Cl)s2)n1C` belongs 3.6 µM; to `CCCCc1nc(Cl)c(C2CC(c3ccc(OC)cc3)=NN2C(C)=O)n1C` (stereo not given), 2330 µM; to `CCCCc1nc(Cl)c(C2CC(c3cc(OC)c(OC)c(OC)c3)=NN2C(C)=O)n1C` (stereo not given), 2120 µM.
As to `CCCCc1nc(Cl)c(/C=C/C(=O)c2ccc3sc4ccccc4c3c2)n1C`, the IC50 came to 2.68 µM.
Turning to `CCCCc1nc(Cl)c(/C=C/C(=O)c2ccc[nH]2)n1C`, the IC50 was found to be 2.24 µM.
For the compound `CCCCc1nc(Cl)c(C2CC(c3ccc(Cl)s3)=NN2C(C)=O)n1C` (stereo not given), the IC50 is 1800 µM.
Regarding `O=c1cc(-c2ccc(O)cc2)oc2cc(O)cc(O)c12` [APIGENIN], the IC50 stood at 280 µM.
`CCCCc1nc(Cl)c(C2CC(c3ccc4sc5ccccc5c4c3)=NN2C(C)=O)n1C` (stereo not given): the IC50 was 2010 µM.
Same read-out and setting: as for `CCCCc1nc(Cl)c(C2CC(c3ccco3)=NN2C(C)=O)n1C` (stereo not given), the figure is 2350 µM.
With `O=C(/C=C/c1ccc(O)c(O)c1)c1ccc(O)cc1O` [BUTEIN], the IC50 was 730 µM.

The target in a further assay is T1, Angiotensin-converting enzyme (Oryctolagus cuniculus). The experiment in a line: Inhibition of rabbit lung ACE assessed as reduction in hippuryl-histidyl-leucine substrate at 3 uM by colorimetric assay. The method in brief:
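Rabbit lung homogenised (1 g in 10 mL of 0.05 M sodium borate, pH 8.2, with 0.3 M NaCl and 0.5% Triton X-100, 4 °C) and centrifuged to give the ACE source. Enzyme and test solution preincubated 10 min at 37 °C. The reaction was started with borate/NaCl buffer plus 5 mM HHL stock and run 30 min at 37 °C. Released hippuric acid was reacted with pyridine and benzenesulfonyl chloride, and the yellow product read at 410 nm. Inhibition% = 100 − (T/C)×100.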
`CCCCc1nc(Cl)c(/C=C/C(=O)c2ccc(Cl)s2)n1C`: the inhibition result is “Active”.
In the case of `CCCCc1nc(Cl)c(/C=C/C(=O)c2cccs2)n1C`, the inhibition entry was “Active”.
As for `CCCCc1nc(Cl)c(/C=C/C(=O)c2cccnc2)n1C`, the inhibition result was “Active”.
Turning to `CCCCc1nc(Cl)c(/C=C/C(=O)c2ccc(C)cc2)n1C`, the inhibition entry is “Active”.
In the case of `CCCCc1nc(Cl)c(/C=C/C(=O)c2ccc([N+](=O)[O-])cc2)n1C`, the inhibition result was “Active”.
With `CCCCc1nc(Cl)c(/C=C/C(=O)c2ccccc2)n1C`, the inhibition result was “Active”.
Turning to `CCCCc1nc(Cl)c(/C=C/C(=O)c2ccco2)n1C`, the inhibition result was “Active”.
As to `CCCCc1nc(Cl)c(/C=C/C(=O)c2cccc(Br)n2)n1C`, the inhibition result is “Active”.
The same measure, in the same setting: as for `CCCCc1nc(Cl)c(/C=C/C(=O)c2cc(OC)c(OC)c(OC)c2)n1C`, the entry is “Active”; as for `CCCCc1nc(Cl)c(/C=C/C(=O)c2ccc3c(c2)c2ccccc2n3C)n1C`, “Active”.
`CCCCc1nc(Cl)c(/C=C/C(=O)c2ccc(Br)s2)n1C`: the inhibition result is “Active”.
In the case of `CCCCc1nc(Cl)c(/C=C/C(=O)c2ccc(OC)cc2)n1C`, the inhibition result was “Active”.
Turning to `CCCCc1nc(Cl)c(/C=C/C(=O)c2ccc3ccccc3c2)n1C`, the inhibition entry is “Active”.
With `CCCCc1nc(Cl)c(/C=C/C(=O)c2cccc3ccccc23)n1C`, the inhibition entry is “Active”.
For `CCCCc1nc(Cl)c(C2CC(c3cccc4ccccc34)=NN2C(C)=O)n1C` (stereo not given), the inhibition result was “inactive”.
Turning to `CCCCc1nc(Cl)c(/C=C/C(=O)c2ccc3oc4ccccc4c3c2)n1C`, the inhibition result is “Active”.
